Results: ChEMBL document CHEMBL3351655, “Scaffold decoration at positions 5 and 8 of 1,2,4-triazolo[1,5-c]pyrimidines to explore the antagonist profiling on adenosine receptors: a preliminary structure-activity relationship study” (J Med Chem, 2014)

How the values were obtained:
[1] = target: T1, Adenosine receptor A2b (Homo sapiens, UniProt P29275); experiment: Antagonist activity at human adenosine A2B receptor expressed in CHO cells assessed as inhibition of NECA-stimulated adenylyl cyclase activity; assay type: functional, cell-based
T1 sequence (P29275 whole entry): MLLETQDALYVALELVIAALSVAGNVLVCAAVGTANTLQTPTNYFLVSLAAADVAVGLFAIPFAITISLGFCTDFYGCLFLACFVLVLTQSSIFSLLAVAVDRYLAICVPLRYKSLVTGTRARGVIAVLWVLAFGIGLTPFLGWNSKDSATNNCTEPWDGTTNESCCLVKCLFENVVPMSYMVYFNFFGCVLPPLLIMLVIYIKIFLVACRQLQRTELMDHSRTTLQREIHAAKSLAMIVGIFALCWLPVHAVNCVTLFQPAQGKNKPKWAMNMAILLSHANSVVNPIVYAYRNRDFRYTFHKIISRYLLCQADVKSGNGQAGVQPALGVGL
Procedure, shortened: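 Membranes from stably transfected CHO cells, made with a single high-speed centrifugation of the homogenate. Incubated 20 min with about 150 000 cpm [α-³²P]ATP, in a mixture without EGTA and NaCl. IC50 for concentration-dependent inhibition of NECA-stimulated adenylyl cyclase was fitted with the Hill equation and converted to Ki by Cheng–Prusoff.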

[2] = test system: CHO; experiment: Selectivity ratio of Ki for human adenosine A1 receptor expressed in CHO cells to Ki for human adenosine A2A receptor expressed in CHO cells; assay type: cell-based
[3] = target: Adenosine receptors; A1 & A3 (Homo sapiens) (UniProt P30542+P0DMS8); experiment: Selectivity ratio of Ki for human adenosine A1 receptor expressed in CHO cells to Ki for human adenosine A3 receptor expressed in CHO cells; assay type: cell-based
[4] = test system: CHO; experiment: Selectivity ratio of Ki for human adenosine A2A receptor expressed in CHO cells to Ki for human adenosine A3 receptor expressed in CHO cells; assay type: cell-based
[5] = target: T2, Adenosine receptor A1 (Homo sapiens, UniProt P30542); experiment: Displacement of [3H]CCPA from human adenosine A1 receptor expressed in CHO cells; assay type: cell-based
T2 sequence (P30542 whole entry): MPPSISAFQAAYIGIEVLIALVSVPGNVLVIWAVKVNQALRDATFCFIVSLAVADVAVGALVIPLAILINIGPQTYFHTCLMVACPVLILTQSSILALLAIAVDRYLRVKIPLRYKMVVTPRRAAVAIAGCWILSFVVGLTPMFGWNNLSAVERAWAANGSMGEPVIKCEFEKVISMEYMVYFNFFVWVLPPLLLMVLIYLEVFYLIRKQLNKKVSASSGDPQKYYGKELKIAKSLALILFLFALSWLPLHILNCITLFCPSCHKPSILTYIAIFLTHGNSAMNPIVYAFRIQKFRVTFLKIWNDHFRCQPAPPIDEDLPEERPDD
Procedure, shortened: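 Stably transfected CHO cells were homogenised and spun at 1000g to remove nuclei and fragments. Membranes were then pelleted at 100 000g, resuspended in binding buffer, frozen in liquid nitrogen and stored. Radioligand was [³H]CCPA, with nonspecific binding defined by 1 mM theophylline.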

[6] = target: Adenosine receptor A2a (Homo sapiens, UniProt P29274); experiment: Displacement of [3H]NECA from human adenosine A2A receptor expressed in CHO cells; assay type: cell-based
Adenosine receptor A2a, sequence (P29274 whole entry): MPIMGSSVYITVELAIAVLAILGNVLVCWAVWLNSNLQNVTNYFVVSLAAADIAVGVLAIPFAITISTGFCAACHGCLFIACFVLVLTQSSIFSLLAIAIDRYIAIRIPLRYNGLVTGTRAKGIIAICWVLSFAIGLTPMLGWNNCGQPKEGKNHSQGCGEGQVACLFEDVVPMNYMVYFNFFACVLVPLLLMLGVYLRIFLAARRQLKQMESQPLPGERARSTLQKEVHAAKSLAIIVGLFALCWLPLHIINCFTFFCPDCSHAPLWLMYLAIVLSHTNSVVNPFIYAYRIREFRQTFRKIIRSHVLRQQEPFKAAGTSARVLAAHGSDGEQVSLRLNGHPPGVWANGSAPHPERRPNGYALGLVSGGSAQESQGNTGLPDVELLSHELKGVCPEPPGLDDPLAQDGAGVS

[7] = target: T3, Adenosine receptor A3 (Homo sapiens, UniProt P0DMS8); experiment: Displacement of [3H]NECA from human adenosine A3 receptor expressed in CHO cells; assay type: cell-based
T3 sequence (P0DMS8 whole entry): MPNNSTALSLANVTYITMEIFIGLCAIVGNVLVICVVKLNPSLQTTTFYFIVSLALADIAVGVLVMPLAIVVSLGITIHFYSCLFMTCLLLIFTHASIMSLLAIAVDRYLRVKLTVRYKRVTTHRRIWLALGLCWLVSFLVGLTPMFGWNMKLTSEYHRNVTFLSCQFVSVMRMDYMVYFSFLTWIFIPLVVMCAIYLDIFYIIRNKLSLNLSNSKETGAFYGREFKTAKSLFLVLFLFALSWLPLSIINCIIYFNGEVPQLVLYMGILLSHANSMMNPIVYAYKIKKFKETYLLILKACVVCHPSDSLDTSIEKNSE
Procedure, shortened: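 Radioligand [³H]NECA was used on membranes from stably transfected CHO cells, prepared by a 1000g clearing spin then pelleting at 100 000g. Pellets were resuspended in binding buffer, frozen in liquid nitrogen and stored. Nonspecific binding was defined with 100 μM R-PIA.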

Row | Ki [1] | Ratio Ki [3] | Ki [5] | Ki [6] | Ki [7] | Structure (SMILES) | Ratio Ki [2] | Ratio Ki [4]
1 | > 3000 nM | 6.42 | 75.2 nM | 28.9 nM | 11.7 nM | CCOC(=O)c1cnc(NC2CCC2)n2nc(-c3ccco3)nc12 | 2.6 | 2.47
2 | > 10000 nM | 18.7 | 15600 nM | 10200 nM | 836 nM | CCOC(=O)c1cnc(N2CCCC2)n2nc(-c3ccco3)nc12 | 1.53 | 12.2
3 | > 30000 nM | 1.04 | 5760 nM | 12400 nM | 5520 nM | COc1ccc(CNc2ncc(C(=O)O)c3nc(-c4ccco4)nn23)cc1 | 0.46 | 2.25
4 | 2510 nM | 94 | 940 nM | 32 nM | 10 nM | CCOC(=O)c1cnc(NCc2ccccc2)n2nc(-c3ccco3)nc12 | 29.4 | 3.2
5 | 13300 nM | 8.14 | 315 nM | 116 nM | 38.7 nM | CCOC(=O)c1cnc(NCc2ccc(OC)c(OC)c2)n2nc(-c3ccco3)nc12 | 2.71 | 3
6 | > 10000 nM | 21.6 | 2270 nM | 292 nM | 105 nM | CCOC(=O)c1cnc(NCCOC)n2nc(-c3ccco3)nc12 | 7.77 | 2.78
7 | > 10000 nM | 24.8 | 11900 nM | 3680 nM | 480 nM | CCNc1ncc(C(=O)O)c2nc(-c3ccco3)nn12 | 3.23 | 7.67
8 | > 10000 nM | 3.63 | 2730 nM | 1190 nM | 751 nM | Cc1ccc(CNc2ncc(C(=O)O)c3nc(-c4ccco4)nn23)cc1 | 2.29 | 1.58
9 | > 10000 nM | 48.7 | 13400 nM | 6480 nM | 275 nM | CCOC(=O)c1cnc(N(C)C)n2nc(-c3ccco3)nc12 | 2.07 | 23.6
10 | > 10000 nM | 54.2 | 613 nM | 50.1 nM | 11.3 nM | CCCCCNc1ncc(C(=O)OCC)c2nc(-c3ccco3)nn12 | 12.2 | 4.43
11 | > 30000 nM | 0.57 | 317 nM | 28.1 nM | 553 nM | O=C(Cc1ccccc1)Nc1ncc(C(=O)NCCc2ccccc2)c2nc(-c3ccco3)nn12 | 11.3 | 0.05
12 | 1970 nM | 20.1 | 932 nM | 39.3 nM | 46.3 nM | CCOC(=O)c1cnc(NCc2ccc(F)cc2)n2nc(-c3ccco3)nc12 | 23.7 | 0.85
13 | 4810 nM | 21.7 | 1250 nM | 142 nM | 57.6 nM | CCOC(=O)c1cnc(NCc2ccc(OC)cc2)n2nc(-c3ccco3)nc12 | 8.8 | 2.46
14 | > 30000 nM | 1.06 | 30100 nM | > 100000 nM | 28300 nM | O=C(O)c1cnc(NCc2ccc(-c3ccccc3)cc2)n2nc(-c3ccco3)nc12 | < 0.3 | > 3.53
15 | > 30000 nM | 4.39 | 385 nM | 65.2 nM | 87.7 nM | COc1ccc(CNc2ncc(C(=O)NCCc3ccccc3)c3nc(-c4ccco4)nn23)cc1OC | 5.9 | 0.74
16 | 4840 nM | 0.25 | 296 nM | 12.4 nM | 1190 nM | CNC(=O)c1cnc(NC(=O)Cc2ccccc2)n2nc(-c3ccco3)nc12 | 23.9 | 0.01

Row | Ki [1] | Ratio Ki [3] | Ki [5] | Ki [6] | Ki [7] | Structure (SMILES) | Ratio Ki [2] | Ratio Ki [4]
17 | > 10000 nM | 10.5 | 432 nM | 121 nM | 41.2 nM | CCOC(=O)c1cnc(NCC2CCCCC2)n2nc(-c3ccco3)nc12 | 3.57 | 2.94
18 | 2450 nM | 236 | 978 nM | 104 nM | 4.14 nM | CCOC(=O)c1cnc(NC)n2nc(-c3ccco3)nc12 | 9.4 | 25.1
19 | 1180 nM | 0.17 | 126 nM | 5.76 nM | 730 nM | CNC(=O)c1cnc(NC(=O)Nc2ccccc2)n2nc(-c3ccco3)nc12 | 21.9 | 0.01
20 | > 30000 nM | > 8.62 | > 100000 nM | > 100000 nM | 11600 nM | O=C(O)c1cnc(NCc2ccc(Cl)cc2)n2nc(-c3ccco3)nc12 | – | > 8.62
21 | > 30000 nM | > 6.29 | > 100000 nM | 18000 nM | 15900 nM | O=C(O)c1cnc(NCc2ccc(C(F)(F)F)cc2)n2nc(-c3ccco3)nc12 | > 5.55 | 1.13
22 | 5320 nM | 0.41 | 57.1 nM | 11.1 nM | 140 nM | Nc1ncc(C(=O)NCCc2ccccc2)c2nc(-c3ccco3)nn12 | 5.14 | 0.08
23 | > 10000 nM | 0.72 | 231 nM | 235 nM | 321 nM | CCOC(=O)c1cnc(NC2CCCCCC2)n2nc(-c3ccco3)nc12 | 0.98 | 0.73
24 | 1900 nM | 0.9 | 322 nM | 4.82 nM | 357 nM | CCOC(=O)c1cnc(NC(=O)Nc2ccccc2)n2nc(-c3ccco3)nc12 | 66.8 | 0.01
25 | 10000 nM | 23.9 | 1340 nM | 122 nM | 56.1 nM | CCOC(=O)c1cnc(NCc2ccc(C)cc2)n2nc(-c3ccco3)nc12 | 11 | 2.17
26 | > 30000 nM | 0.48 | 8990 nM | 1520 nM | 18700 nM | CNC(=O)c1cnc(NC(=O)NC2CCCCC2)n2nc(-c3ccco3)nc12 | 5.91 | 0.08
27 | > 10000 nM | 2.28 | 5090 nM | 3660 nM | 2230 nM | O=C(O)c1cnc(NCc2ccccc2)n2nc(-c3ccco3)nc12 | 1.39 | 1.64
28 | 2030 nM | 0.22 | 135 nM | 15 nM | 609 nM | CNC(=O)c1cnc(N)n2nc(-c3ccco3)nc12 | 9 | 0.02
29 | > 10000 nM | – | > 100000 nM | > 100000 nM | > 30000 nM | CCOC(=O)c1cnc(NN2CCOCC2)n2nc(-c3ccco3)nc12 | – | –
30 | > 10000 nM | – | 1110 nM | – | > 10000 nM | COc1ccc(CCCn2ncc3c2nc(N)n2nc(-c4ccco4)nc32)cc1 | – | –
31 | > 10000 nM | > 6.29 | > 100000 nM | > 100000 nM | 15900 nM | CNc1ncc(C(=O)O)c2nc(-c3ccco3)nn12 | – | > 6.29
32 | > 30000 nM | 6.02 | 958 nM | 5320 nM | 159 nM | COc1ccc(CNc2ncc(C(=O)O)c3nc(-c4ccco4)nn23)cc1OC | – | 33.4
